Measurements pooled from the literature.
Each line is one published result; the experiments were not run side by side.
Target: Dual specificity protein kinase CLK4 (CLK4, Homo sapiens, UniProt Q9HAZ1)

Compound	read-out	mode	method	tested at	endpoint	value
C#Cc1n[nH]c2c(-c3cn([C@@H](C)c4ccccc4)c(=O)[nH]c3=O)cc(F)cc12	enzyme activity	inhibitor		0.1 µM	inhibition	-0.9%
Cc1nn(C)cc1-c1nc2c(N3CCN(Cc4ccc(Cl)cc4)CC3)c(Cl)cnc2[nH]1	binding		competition with immobilised ligand	1 µM	remaining binding	100%
C#Cc1n[nH]c2c(-c3cn([C@@H](C)c4ccccn4)c(=O)[nH]c3=O)cc(F)cc12	enzyme activity	inhibitor		0.1 µM	inhibition	8.9%
Nc1ncc(-c2nc(N3CCOCC3)nc(N3CCOCC3)n2)c(C(F)F)n1	binding		competition with immobilised ligand	10 µM	remaining binding	30%
Cn1cncc1[C@@](O)(COc1ccc(C#N)cc1-c1ccc(OC(F)(F)F)cc1)c1ccc(C#N)cc1	cell-free assay		competition with immobilised ligand	1 µM	remaining binding	96%
CC(C)(C)c1cc(C=C(C#N)C#N)cc(Br)c1O	enzyme activity	inhibitor		0.5 µM	remaining activity	88.6%
COc1cc(Nc2ncc(F)c(Nc3ccc4c(n3)NC(=O)C(C)(C)O4)n2)cc(OC)c1OC	binding		competition with immobilised ligand	10 µM	inhibition	85%
O=c1[nH]c2ccccc2n1C1CCN(Cc2ccc(-c3[nH]c4cc5ncnc5cc4nc3-c3ccccc3)cc2)CC1	cell-free assay			0.5 µM	remaining signal	92.8%
COc1ncccc1-c1cnn2ccc(N3CCN(C(=O)OC(C)C)CC3)nc12	binding		competition with immobilised ligand	1 µM	remaining binding	98%
